Experimental data taken from ChEMBL document CHEMBL1158435, “Identification of a novel inhibitor of JAK2 tyrosine kinase by structure-based virtual screening” (Bioorg Med Chem Lett, 2009).
Calls of active or inactive are those of the source. The rule behind the calls is not given here.

Columns and labels:
[1] = system: HEL; experiment: Growth inhibition of HEL cells harboring Val617Phe mutation in JAK2 at 25 uM after 72 hrs by trypan blue exclusion assay; format: functional; settings: Homo sapiens, read-out: GI
Method in brief: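 Screening assay of HEL growth inhibition. HEL cells carry JAK2-Val617Phe on both alleles. Each compound was tested at a single final concentration of 25 μM.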

[2] = molecular target: Proto-oncogene tyrosine-protein kinase Src (Homo sapiens) (UniProt P12931); experiment: Inhibition of recombinant pp60c-Src at 25 uM by Western blotting
Proto-oncogene tyrosine-protein kinase Src (Homo sapiens), sequence (P12931 2-536 limits assumed): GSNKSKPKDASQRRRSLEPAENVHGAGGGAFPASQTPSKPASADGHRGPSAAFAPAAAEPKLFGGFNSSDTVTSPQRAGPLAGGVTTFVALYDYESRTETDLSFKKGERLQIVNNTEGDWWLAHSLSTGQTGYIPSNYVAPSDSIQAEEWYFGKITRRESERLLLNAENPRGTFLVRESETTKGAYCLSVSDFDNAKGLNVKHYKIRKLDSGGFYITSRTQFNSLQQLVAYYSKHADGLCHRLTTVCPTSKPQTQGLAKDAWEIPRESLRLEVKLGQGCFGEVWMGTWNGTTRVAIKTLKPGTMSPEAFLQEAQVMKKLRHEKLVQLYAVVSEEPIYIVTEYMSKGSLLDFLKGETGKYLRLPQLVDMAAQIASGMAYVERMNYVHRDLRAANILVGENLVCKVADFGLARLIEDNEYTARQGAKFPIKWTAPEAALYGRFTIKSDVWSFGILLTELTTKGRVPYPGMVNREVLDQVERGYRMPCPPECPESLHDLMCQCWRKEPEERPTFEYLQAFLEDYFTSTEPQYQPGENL
Method in brief: (§1)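 Cell-free c-Src kinase assay, with compound tested at 25 μM.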

[3] = system: HEL; experiment: Growth inhibition of HEL cells harboring Val617Phe mutation in JAK2 assessed as reduction in cell number at 100 uM after 48 hrs using trypan blue staining by hemocytometry; format: functional, cell-based; settings: Homo sapiens
Method in brief: (§2)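 Four lines were compared: HEL (JAK2-Val617Phe on both alleles), CMK (JAK3-Ala572Val), Raji (c-Myc/heavy-chain locus translocation) and BSC-40 (green monkey kidney epithelial, SV-40 large T immortalized). Cells were exposed to compound over 10−9 to 10−4 M, and the read-out was cell number.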

[4] = system: HEL; experiment: Growth inhibition of HEL cells harboring Val617Phe mutation in JAK2 assessed as reduction in cell number at 0.001 to 10 uM after 48 hrs using trypan blue staining by hemocytometry; format: functional, cell-based; settings: Homo sapiens; method in brief: as §2
[5] = system: Tyrosine-protein kinase JAK2 (Homo sapiens), O60674 [V617F]; experiment: Inhibition of recombinant JAK2-Val617Phe kinase activity at 25 uM after 30 mins by luminometry
Tyrosine-protein kinase JAK2 (Homo sapiens), O60674 [V617F], sequence (O60674 whole entry V617F): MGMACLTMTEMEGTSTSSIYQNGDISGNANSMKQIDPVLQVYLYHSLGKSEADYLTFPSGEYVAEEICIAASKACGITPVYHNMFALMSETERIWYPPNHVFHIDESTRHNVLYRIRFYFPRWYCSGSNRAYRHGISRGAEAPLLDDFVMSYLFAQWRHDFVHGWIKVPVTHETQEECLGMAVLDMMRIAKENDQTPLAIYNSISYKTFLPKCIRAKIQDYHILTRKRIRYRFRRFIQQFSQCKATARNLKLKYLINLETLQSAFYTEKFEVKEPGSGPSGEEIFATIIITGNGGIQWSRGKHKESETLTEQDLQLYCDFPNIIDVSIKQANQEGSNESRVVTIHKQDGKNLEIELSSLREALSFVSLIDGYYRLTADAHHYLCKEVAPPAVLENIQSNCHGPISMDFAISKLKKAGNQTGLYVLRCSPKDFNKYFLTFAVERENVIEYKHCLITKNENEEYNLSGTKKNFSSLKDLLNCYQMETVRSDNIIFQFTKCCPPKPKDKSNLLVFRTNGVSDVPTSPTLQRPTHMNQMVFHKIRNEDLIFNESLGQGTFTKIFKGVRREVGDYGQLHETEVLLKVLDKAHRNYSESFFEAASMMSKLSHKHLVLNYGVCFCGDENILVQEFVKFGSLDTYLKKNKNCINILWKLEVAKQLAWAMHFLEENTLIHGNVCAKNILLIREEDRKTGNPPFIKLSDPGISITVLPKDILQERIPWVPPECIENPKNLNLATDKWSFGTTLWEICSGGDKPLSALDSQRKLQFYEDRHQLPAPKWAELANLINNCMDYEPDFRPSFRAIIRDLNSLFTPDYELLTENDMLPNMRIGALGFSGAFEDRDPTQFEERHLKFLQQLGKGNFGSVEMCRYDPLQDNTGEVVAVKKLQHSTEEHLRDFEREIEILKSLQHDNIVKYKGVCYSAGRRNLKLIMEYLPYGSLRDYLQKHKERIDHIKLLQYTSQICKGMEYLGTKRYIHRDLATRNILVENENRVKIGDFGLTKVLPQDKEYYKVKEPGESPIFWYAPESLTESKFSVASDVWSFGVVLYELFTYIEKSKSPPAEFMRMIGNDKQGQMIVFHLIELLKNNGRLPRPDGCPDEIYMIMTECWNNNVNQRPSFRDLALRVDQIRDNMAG
Method in brief: (§3)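 Cell-free kinase assay. Recombinant JAK2-Val617Phe protein (JH1+JH2) was incubated with increasing inhibitor concentrations. After the kinetic reactions, relative kinase inhibition was determined from the residual ATP level in each reaction.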

[6] = system: Raji; experiment: Growth inhibition of human Raji cells possessing […] between c-Myc gene on chromosome 8 and heavy chain locus on chromosome 14 assessed as reduction in cell number at 100 uM after 48 hrs using trypan blue staining by hemocytometry; format: functional, cell-based; method in brief: as §2
[7] = system: Raji; experiment: Growth inhibition of human Raji cells possessing […] between c-Myc gene on chromosome 8 and heavy chain locus on chromosome 14 assessed as reduction in cell number at 0.001 to 10 uM after 48 hrs using trypan blue staining by hemocytometry; format: functional, cell-based; method in brief: as §2
[8] = system: CMK; experiment: Growth inhibition of human CMK cells harboring Ala572Val mutation in JAK3 assessed as reduction in cell number at 0.001 to 10 uM after 48 hrs using trypan blue staining by hemocytometry; format: functional, cell-based; method in brief: as §2
[9] = system: CMK; experiment: Growth inhibition of human CMK cells harboring Ala572Val mutation in JAK3 assessed as reduction in cell number at 100 uM after 48 hrs using trypan blue staining by hemocytometry; format: functional, cell-based; method in brief: as §2
[10] = molecular target: Non-receptor tyrosine-protein kinase TYK2 (Homo sapiens) (UniProt P29597); experiment: Inhibition of TYK2 autophosphorylation transfected in mouse embryonic fibroblasts at 25 uM by Western blotting
Non-receptor tyrosine-protein kinase TYK2 (Homo sapiens), sequence (P29597 whole entry): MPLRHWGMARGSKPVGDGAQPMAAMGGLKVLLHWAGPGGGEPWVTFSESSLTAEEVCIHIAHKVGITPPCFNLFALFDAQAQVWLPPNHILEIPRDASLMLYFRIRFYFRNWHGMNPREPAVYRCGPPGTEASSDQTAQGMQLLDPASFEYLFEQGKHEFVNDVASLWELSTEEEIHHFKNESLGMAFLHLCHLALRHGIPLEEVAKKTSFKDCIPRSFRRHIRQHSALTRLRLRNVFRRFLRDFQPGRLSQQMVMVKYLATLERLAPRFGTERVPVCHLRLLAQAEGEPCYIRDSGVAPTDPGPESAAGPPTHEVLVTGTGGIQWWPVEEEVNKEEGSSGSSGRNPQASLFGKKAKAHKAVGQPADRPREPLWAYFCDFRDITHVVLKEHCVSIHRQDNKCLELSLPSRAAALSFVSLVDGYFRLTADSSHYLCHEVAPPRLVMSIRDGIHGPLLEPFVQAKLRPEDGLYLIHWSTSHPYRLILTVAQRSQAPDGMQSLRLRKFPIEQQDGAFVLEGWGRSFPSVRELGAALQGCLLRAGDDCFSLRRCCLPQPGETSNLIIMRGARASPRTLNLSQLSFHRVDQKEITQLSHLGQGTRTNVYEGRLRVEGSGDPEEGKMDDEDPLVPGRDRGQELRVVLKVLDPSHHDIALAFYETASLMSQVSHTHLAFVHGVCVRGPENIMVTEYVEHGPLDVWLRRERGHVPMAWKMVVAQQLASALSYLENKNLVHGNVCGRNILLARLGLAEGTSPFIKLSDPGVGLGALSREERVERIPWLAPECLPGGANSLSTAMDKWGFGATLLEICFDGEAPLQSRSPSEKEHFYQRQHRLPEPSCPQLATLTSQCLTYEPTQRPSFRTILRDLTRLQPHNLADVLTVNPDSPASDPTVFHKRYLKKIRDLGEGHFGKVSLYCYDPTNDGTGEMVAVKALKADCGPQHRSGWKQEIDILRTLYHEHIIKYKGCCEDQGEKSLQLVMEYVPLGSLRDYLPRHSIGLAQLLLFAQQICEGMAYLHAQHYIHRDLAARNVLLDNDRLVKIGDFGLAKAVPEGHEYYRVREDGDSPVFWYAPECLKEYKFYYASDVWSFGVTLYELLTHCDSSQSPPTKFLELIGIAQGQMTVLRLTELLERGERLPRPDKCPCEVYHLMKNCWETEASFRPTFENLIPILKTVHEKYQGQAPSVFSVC
Method in brief: (§4)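 TYK2 autophosphorylation was measured within intact cells, with compound present at 25 μM.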

[11] = molecular target: Tyrosine-protein kinase JAK2 (Homo sapiens, UniProt O60674, V617F); experiment: (§5) Inhibition of recombinant JAK2-Val617Phe kinase activity after 30 mins by luminometry; method in brief: as §3
Tyrosine-protein kinase JAK2, sequence (O60674 whole entry V617F): as the sequence (O60674 whole entry V617F) above

[12] = system: Tyrosine-protein kinase JAK2 (Homo sapiens), O60674 [V617F]; experiment: as §5; method in brief: as §3
[13] = system: HEL; experiment: Reduction in phospho-JAK2 [pYpY1007/1008] level in HEL cells at 25 uM by […]; format: functional, cell-based; settings: Homo sapiens, TDE = time-dependent effect
Method in brief: (§6)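 HEL cells were treated across varying compound concentrations and exposure times. Phospho-JAK2 protein levels were then measured in the cells.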

[14] = Inhibition of pathological growth of human hematopoietic progenitor cells isolated from polycythemia vera patient assessed as erythroid colony formation at 2.5 uM after 14 days in absence of erythropoietin; format: functional; settings: 336 h, read-out: GI
[15] = molecular target: Non-receptor tyrosine-protein kinase TYK2 (Homo sapiens) (UniProt P29597); experiment: Inhibition of TYK2 transfected in mouse embryonic fibroblasts at 25 uM by Western blotting; method in brief: as §4
[16] = molecular target: Proto-oncogene tyrosine-protein kinase Src (Homo sapiens) (UniProt P12931); experiment: Inhibition of recombinant pp60c-Src autophosphorylation at 25 uM by Western blotting; method in brief: as §1
[17] = system: BSC-40; experiment: Growth inhibition of african green monkey BSC40 cells immortalized with SV40 large T antigen assessed as reduction in cell number at 0.001 to 10 uM after 48 hrs using trypan blue staining by hemocytometry; format: functional, cell-based; settings: Chlorocebus aethiops; method in brief: as §2
[18] = Inhibition of pathological growth of human hematopoietic progenitor cells isolated from polycythemia vera patient assessed as erythroid colony formation at 2.5 uM after 14 days in absence of erythropoietin; settings: 336 h, read-out: GI
[19] = system: BSC-40; experiment: Growth inhibition of african green monkey BSC40 cells immortalized with SV40 large T antigen assessed as reduction in cell number at 100 uM after 48 hrs using trypan blue staining by hemocytometry; format: functional, cell-based; settings: Chlorocebus aethiops; method in brief: as §2
[20] = system: HEL; experiment: Reduction in phospho-JAK2 [pYpY1007/1008] level in HEL cells after 48 hrs by […]; format: functional, cell-based; settings: Homo sapiens; method in brief: as §6

NC(CSSCC(N)C(=O)c1ccccc1)C(=O)c1ccccc1 (stereo unspecified)
inhibition of growth at 25 µM [1]: 30%

C/C(CC(=O)c1ccccc1)=N/CCCCC/N=C(\C)CC(=O)c1ccccc1
inhibition of growth at 25 µM [1]: 31%

CC(=O)c1cc(Cl)ccc1OCC(O)CNc1ccccc1C(=O)c1ccccc1 (stereo unspecified)
inhibition of growth at 25 µM [1]: 41%

O=C(c1cccc([N+](=O)[O-])c1)c1c(O)oc2ccccc2c1=O
inhibition of growth at 25 µM [1]: 40%

O=P(O)(c1ccc(Cl)cc1)c1ccc(Cl)cc1
inhibition of growth at 25 µM [1]: 13%

Cc1cc(Cl)ccc1Nc1sc(C(=O)c2cc3cc(Cl)ccc3o2)c(N)c1C#N
inhibition of growth at 25 µM [1]: 55%

O=C(Nc1ccc(Oc2ccc(NC(=O)Nc3ccc(-c4ccccc4)cc3)cc2)cc1)Nc1ccc(-c2ccccc2)cc1
inhibition of growth at 25 µM [1]: 13%

CC/C(=C(/CC)c1ccc(O)c(CN(CC)CC)c1)c1ccc(O)c(CN(CC)CC)c1
inhibition [2]: inactive
growth inhibition (GI) [3]: Active
growth inhibition (GI) [4]: Active
inhibition [5]: > 99%
growth inhibition (GI) [6]: Active
growth inhibition (GI) [7]: inactive
growth inhibition (GI) [8]: inactive
growth inhibition (GI) [9]: Active
inhibition [10]: inactive
IC50 [11]: 60 nM
Activity [12]: Dose-dependent effect
Activity [13]: tde
inhibition of growth at 2.5 µM [14]: > 50%
inhibition [15]: inactive
inhibition of growth at 25 µM [1]: > 99%
inhibition [16]: inactive
growth inhibition (GI) [17]: inactive
inhibition of growth at 2.5 µM [18]: > 50%
growth inhibition (GI) [19]: Active
Activity [20]: Dose-dependent effect

O=C1C=C(NCCCC2CCCN3CCCCC23)C(=O)c2ccccc21 (stereo unspecified)
inhibition of growth at 25 µM [1]: 27%

CCCCCCCCNC(C(=O)c1ccc(Cl)cc1)c1ccc(Cl)cc1 (stereo unspecified)
inhibition of growth at 25 µM [1]: 7%

CC(=O)c1c(O)cc(O)cc1-c1cc(=O)c2c(O)ccc(C(C)=O)c2o1
inhibition of growth at 25 µM [1]: 42%

O=C1C=Cc2ccccc2/C1=C/NNS(=O)(=O)c1cc(Cl)c(Cl)cc1Cl
inhibition of growth at 25 µM [1]: 51%

CCc1c(C#N)c(N)c2c(N)c(C(=O)c3ccccc3)sc2c1C
inhibition of growth at 25 µM [1]: 30%

CC(CCc1ccccn1)(CCc1ccccn1)C(=O)c1ccccc1
inhibition [16]: inactive

CC1=CN=C(NCCCCNC2=NC=C(C)/C(=C3/C=CC=CC3=O)N2)N/C1=C1/C=CC=CC1=O
inhibition of growth at 25 µM [1]: 16%

O=C(Nc1ccc(Cc2ccc(NC(=O)Nc3cccc(C4=NCCN4)c3)cc2)cc1)Nc1cccc(C2=NCCN2)c1
inhibition of growth at 25 µM [1]: 13%

O=[N+]([O-])c1cc(/C=N/NS(=O)(=O)c2cc(Cl)c(Cl)cc2Cl)ccc1Cl
inhibition of growth at 25 µM [1]: 27%

O=C(CN1C=C(/C=N/O)C=CC1)C1CCC(C2CCC(C(=O)CN3CCCC(/C=N/O)C3)CC2)CC1 (stereo unspecified)
inhibition of growth at 25 µM [1]: 8%

O/N=C(\c1ccccc1)c1ccc[n+](CCc2ccccc2)c1
inhibition of growth at 25 µM [1]: 38%

Nc1ccc(C(=O)Nc2ccc3cc(S(=O)(=O)O)cc(O)c3c2)cc1
inhibition of growth at 25 µM [1]: 39%

O=C(CC(=O)CC(=O)c1ccccc1)CC(=O)c1ccccc1
inhibition of growth at 25 µM [1]: 67%

OC1C=C(c2ccccc2)C(c2ccccc2)C(c2ccccc2)C1 (stereo unspecified)
inhibition of growth at 25 µM [1]: 27%

O=C(CC(=O)c1ccccc1)CC(O)(/C=C/c1ccccc1)c1ccccc1 (stereo unspecified)
inhibition of growth at 25 µM [1]: 15%

COc1ccc2nc(NC(=O)Nc3ccc(C)c(NC(=O)Nc4nc5ccc(OC)cc5s4)c3)sc2c1
inhibition of growth at 25 µM [1]: 57%

O=C(/C=C(\C=C\c1ccccc1)c1ccccc1)CC(=O)c1ccccc1
inhibition of growth at 25 µM [1]: 11%

O=C(NCCNCCO)c1cccc(Nc2cc(O)c(O)c3ccccc23)c1
inhibition of growth at 25 µM [1]: 42%

O=C(Nc1cc(Cl)ccc1Cl)Nc1ccc(Cl)cc1C(=O)c1ccccc1
inhibition of growth at 25 µM [1]: 24%

COc1ccc(-c2n[nH]c(=S)c(-c3ccccc3)c2-c2ccccc2)cc1
inhibition of growth at 25 µM [1]: 44%

NC(=O)c1cc(NC(=O)c2ccc(C(=O)Nc3cc(C(N)=O)cc(C4=NCCN4)c3)cc2)cc(C2=NCCN2)c1
inhibition of growth at 25 µM [1]: 10%

CCc1[nH]nc(-c2ccc(OC)cc2)c1-c1ccccc1O
inhibition of growth at 25 µM [1]: 40%

O=C(/C=C(\O)c1ccc(F)cc1)C(=O)/C=C(\O)c1ccc(F)cc1
inhibition of growth at 25 µM [1]: 36%

O=C(Nc1ccccc1)Nc1ccc2ccccc2c1
inhibition of growth at 25 µM [1]: 38%

CCCCCCCNC1=C(OCC)C(=O)c2ccccc2C1=O
inhibition of growth at 25 µM [1]: 24%

O=C1C=Cc2ccccc2/C1=C/N/N=C(\C(=O)c1ccccc1)c1ccccc1
inhibition of growth at 25 µM [1]: 27%

C/C(CC(=O)c1ccccc1)=N/CCCC/N=C(/C)CC(=O)c1ccccc1
inhibition of growth at 25 µM [1]: 19%

CC(C)(C)n1nc(-c2ccc(Cl)cc2)c2c(N)ncnc21
inhibition [16]: Active

Cc1c(O)c2ccccc2c2c1sc(NCCCN(CCO)CCO)[n+]2C
inhibition of growth at 25 µM [1]: 41%
